Results from ChEMBL document CHEMBL1126084, “2-Acetylpyridine thiocarbonohydrazones. Potent inactivators of herpes simplex virus ribonucleotide reductase” (J Med Chem, 1992).

Assays:
Human alphaherpesvirus 1 [1] = assay: Inhibition of HSV-1 ribonucleotide reductase; parameters: concentration or dose not given beside the values; conditions: concentration not given here
How it was run: (§1)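 Partially purified HSV-1 ribonucleotide reductase, assayed by reduction of purified [14C]CDP in 200 mM Hepes Na+ pH 7.7, 10 mM dithiothreitol, 2 μM CDP (500 Ci/mol, 3–4 × Km), with and without 5 μM inhibitor unless otherwise indicated. First-order kinact (per hour) and v0 of decelerating product time courses come from iterative nonlinear least squares. kinact is the net increase over the uninhibited control, and % inhibition refers to v0.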

Human alphaherpesvirus 1 [2] = assay: Inhibitory index against HSV-1 ribonucleotide reductase
How it was run: (§2)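 Index per eq 1 combines kinact and percent inhibition of initial velocity from reductase reactions ±5 μM inhibitor (unless otherwise indicated). 0.99 is subtracted from the calculated ratio, so a non-inhibiting, non-inactivating compound scores zero. HSV-1 and human enzymes were assayed under their respective conditions.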

Human alphaherpesvirus 1 [3] = assay: Inactivation of HSV-1 ribonucleotide reductase at rate constant K inact; how it was run: as §1
[4] = target: T1, Ribonucleoside-diphosphate reductase RR1 (Homo sapiens) (UniProt P23921+Q7LG56+P31350); assay: Inhibition of human ribonucleotide reductase; format: protein-complex assay; parameters: concentration or dose not given beside the values; conditions: concentration not given here
How it was run: (§3)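 The ATP contributed about 3 μM iron, keeping inhibitors iron-complexed. Reactions ran ±5 μM inhibitor unless otherwise indicated. kinact (per hour, net over the control) and v0 came from iterative nonlinear least-squares fits of decelerating time courses.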

[5] = target: T1, Ribonucleoside-diphosphate reductase RR1 (Homo sapiens); assay: Inhibitory index against human ribonucleotide reductase; format: protein-complex assay; how it was run: as §2
[6] = target: T1, Ribonucleoside-diphosphate reductase RR1 (Homo sapiens); assay: Inactivation of human ribonucleotide reductase at rate constant K inact; format: protein-complex assay; how it was run: as §3
[7] = target: T1, Ribonucleoside-diphosphate reductase RR1 (Homo sapiens); assay: Apparent enzyme activity measured as the ratio of HSV-1 and human enzyme inhibition induces; format: functional; conditions: Human alphaherpesvirus 1
How it was run: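 Apparent selectivity is the ratio of HSV-1 to human inhibition indices, each from eq 1 at 5 μM inhibitor or at the indicated concentration for each enzyme.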

Compound: C/C(=N\N=C(/S)N/N=C(\S)Nc1cccc(Cl)c1)c1ccccn1
- inhibition (Human alphaherpesvirus 1 [1]): 50%
- Inhibitory index (Human alphaherpesvirus 1 [2]): 72
- kinact (Human alphaherpesvirus 1 [3]): 36 h⁻¹
- inhibition [4]: 48%
- Inhibitory index [5]: 0.9
- kinact [6]: 0 h⁻¹
- Apparent selectivity (HSV-1/human inhibition index ratio) [7]: 80

Compound: C/C(=N\N=C(/S)N/N=C(\S)Nc1ccc(C#N)cc1)c1ccccn1
- inhibition (Human alphaherpesvirus 1 [1]): 0%
- Inhibitory index (Human alphaherpesvirus 1 [2]): 29
- kinact (Human alphaherpesvirus 1 [3]): 29 h⁻¹
- inhibition [4]: 64%
- Inhibitory index [5]: 1.7
- kinact [6]: 0 h⁻¹
- Apparent selectivity (HSV-1/human inhibition index ratio) [7]: 17

Compound: C/C(=N\N=C(/S)N/N=C(\S)Nc1ccc(Br)cc1)c1ccccn1
- inhibition (Human alphaherpesvirus 1 [1]): 23%
- Inhibitory index (Human alphaherpesvirus 1 [2]): 57
- kinact (Human alphaherpesvirus 1 [3]): 44 h⁻¹
- inhibition [4]: 29%
- Inhibitory index [5]: 3.2
- kinact [6]: 2 h⁻¹
- Apparent selectivity (HSV-1/human inhibition index ratio) [7]: 18

Compound: C/C(=N\N=C(/S)N/N=C(\S)Nc1ccccc1Br)c1ccccn1
- inhibition (Human alphaherpesvirus 1 [1]): 38%
- Inhibitory index (Human alphaherpesvirus 1 [2]): 34
- kinact (Human alphaherpesvirus 1 [3]): 21 h⁻¹
- inhibition [4]: 14%
- Inhibitory index [5]: 0.16
- kinact [6]: 0 h⁻¹
- Apparent selectivity (HSV-1/human inhibition index ratio) [7]: 210

Compound: COc1ccccc1/N=C(\S)N/N=C(\S)N/N=C(\C)c1ccccn1
- inhibition (Human alphaherpesvirus 1 [1]): 0%
- Inhibitory index (Human alphaherpesvirus 1 [2]): 23
- kinact (Human alphaherpesvirus 1 [3]): 23 h⁻¹
- inhibition [4]: 44%
- Inhibitory index [5]: 4.5
- kinact [6]: 2.1 h⁻¹
- Apparent selectivity (HSV-1/human inhibition index ratio) [7]: 5.1

Compound: C/N=C(\S)N/N=C(\S)N/N=C(\C)c1ccccn1
- inhibition (Human alphaherpesvirus 1 [1]): 17%
- Inhibitory index (Human alphaherpesvirus 1 [2]): 5
- kinact (Human alphaherpesvirus 1 [3]): 4 h⁻¹
- inhibition [4]: 19%
- Inhibitory index [5]: 0.35
- kinact [6]: 0.1 h⁻¹
- Apparent selectivity (HSV-1/human inhibition index ratio) [7]: 14

Compound: C/C(=N\N=C(/S)N/N=C(\S)Nc1ccccc1Cl)c1cccc[n+]1[O-]
- inhibition (Human alphaherpesvirus 1 [1]): 11%
- Inhibitory index (Human alphaherpesvirus 1 [2]): 1.2
- kinact (Human alphaherpesvirus 1 [3]): 1 h⁻¹

Compound: C/C(=N\N=C(/S)N/N=C(\S)Nc1ccccn1)c1ccccn1
- inhibition (Human alphaherpesvirus 1 [1]): 57%
- Inhibitory index (Human alphaherpesvirus 1 [2]): 65
- kinact (Human alphaherpesvirus 1 [3]): 28 h⁻¹
- inhibition [4]: 67%
- Inhibitory index [5]: 2
- kinact [6]: 0 h⁻¹
- Apparent selectivity (HSV-1/human inhibition index ratio) [7]: 33

Compound: COc1c(Cl)cccc1/N=C(\S)N/N=C(\S)N/N=C(\C)c1ccccn1
- inhibition (Human alphaherpesvirus 1 [1]): 0%
- Inhibitory index (Human alphaherpesvirus 1 [2]): 25
- kinact (Human alphaherpesvirus 1 [3]): 25 h⁻¹
- inhibition [4]: 50%
- Inhibitory index [5]: 1
- kinact [6]: 0 h⁻¹
- Apparent selectivity (HSV-1/human inhibition index ratio) [7]: 26

Compound: C/C(=N\N=C(/S)N/N=C(\S)Nc1cccc(C#N)c1)c1ccccn1
- inhibition (Human alphaherpesvirus 1 [1]): 0%
- Inhibitory index (Human alphaherpesvirus 1 [2]): 32
- kinact (Human alphaherpesvirus 1 [3]): 32 h⁻¹
- inhibition [4]: 80%
- Inhibitory index [5]: 6.6
- kinact [6]: 0.6 h⁻¹
- Apparent selectivity (HSV-1/human inhibition index ratio) [7]: 4.8

Compound: COc1ccc(N/C(S)=N/N=C(\S)N/N=C(\C)c2ccccn2)cc1
- inhibition (Human alphaherpesvirus 1 [1]): 45%
- Inhibitory index (Human alphaherpesvirus 1 [2]): 29
- kinact (Human alphaherpesvirus 1 [3]): 16 h⁻¹
- inhibition [4]: 52%
- Inhibitory index [5]: 1.1
- kinact [6]: 0 h⁻¹
- Apparent selectivity (HSV-1/human inhibition index ratio) [7]: 28

Compound: C/C(=N\N=C(/S)N/N=C(\S)NC1CCCC1)c1ccccn1
- inhibition (Human alphaherpesvirus 1 [1]): 7%
- Inhibitory index (Human alphaherpesvirus 1 [2]): 13
- kinact (Human alphaherpesvirus 1 [3]): 12 h⁻¹
- inhibition [4]: 64%
- Inhibitory index [5]: 9.8
- kinact [6]: 3 h⁻¹
- Apparent selectivity (HSV-1/human inhibition index ratio) [7]: 1.3

Compound: C/C(=N\NC(=O)N/N=C(\S)Nc1ccccc1Cl)c1ccccn1
- inhibition (Human alphaherpesvirus 1 [1]): 30%
- Inhibitory index (Human alphaherpesvirus 1 [2]): 7.5
- kinact (Human alphaherpesvirus 1 [3]): 5 h⁻¹

Compound: C/C(=N\NC(=O)NNC(=O)Nc1ccccc1Cl)c1ccccn1
- inhibition (Human alphaherpesvirus 1 [1]): 0%
- Inhibitory index (Human alphaherpesvirus 1 [2]): 0
- kinact (Human alphaherpesvirus 1 [3]): 0 h⁻¹

Compound: C/C(=N\Nc1nnc(Nc2ccccc2Cl)s1)c1ccccn1
- inhibition (Human alphaherpesvirus 1 [1]): 53%
- Inhibitory index (Human alphaherpesvirus 1 [2]): 32
- kinact (Human alphaherpesvirus 1 [3]): 15 h⁻¹

Compound: S=C(N/N=C/c1ccccn1)NNC(=S)Nc1ccccc1Cl
- inhibition (Human alphaherpesvirus 1 [1]): 51%
- Inhibitory index (Human alphaherpesvirus 1 [2]): 25
- kinact (Human alphaherpesvirus 1 [3]): 12 h⁻¹
- inhibition [4]: 45%
- Inhibitory index [5]: 0.8
- kinact [6]: 0 h⁻¹
- Apparent selectivity (HSV-1/human inhibition index ratio) [7]: 31

Compound: C/C(=N\N=C(/S)N/N=C(\S)Nc1ccc(I)cc1)c1ccccn1
- inhibition (Human alphaherpesvirus 1 [1]): 24%
- Inhibitory index (Human alphaherpesvirus 1 [2]): 29
- kinact (Human alphaherpesvirus 1 [3]): 22 h⁻¹
- inhibition [4]: 5%
- Inhibitory index [5]: 0.05
- kinact [6]: 0 h⁻¹
- Apparent selectivity (HSV-1/human inhibition index ratio) [7]: 560
